In ChEMBL document CHEMBL1765016, “Indolylarylsulfones as HIV-1 non-nucleoside reverse transcriptase inhibitors: new cyclic substituents at indole-2-carboxamide” (J Med Chem, 2011):

Columns and labels:
[1] = system: Human immunodeficiency virus 2; test: Antiviral activity against HIV2 isolate ROD infected in human CEM cells assessed as inhibition of virus-induced cytopathicity after 4 days by microscopic analysis; type: functional, organism-based; details: Human immunodeficiency virus 2, ISOLATE ROD, CCRF-CEM, 96 h
Outline: (§1)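 CEM cells (~3 × 10⁵ cells/mL) infected with ~100 CCID₅₀ virus per mL, seeded into wells with compound dilutions. Syncytia (giant cell) formation scored microscopically after 4 days at 37 °C. EC₅₀ is the concentration protecting cells by 50%. Values are means of two experiments in triplicate.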

[2] = system: Human immunodeficiency virus 1; test: Antiviral activity against wild type HIV1 3B infected in human CEM cells assessed as inhibition of virus-induced cytopathicity after 4 days by microscopic analysis; type: functional, organism-based; details: Human immunodeficiency virus 1, 3B, CCRF-CEM, 96 h; outline: as §1
[3] = Selectivity index, CC50 for human CEM cells to IC50 for HIV1 3B; type: functional, CCRF-CEM
Outline: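 Ratio of CC₅₀ (Coulter count, mock-infected CEM) to EC₅₀ (CEM, HIV-1 IIIB, microscopic syncytia scoring at day 4).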

[4] = Cytotoxicity against human CEM cells by coulter counter analysis; type: cell-based; details: CEM (CCRF-CEM) cells
Outline: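 Mock-infected CEM cultures with compound, cell number counted by Coulter counter as percent of untreated control. CC₅₀ (50% reduction in proliferation) was read from plots against concentration. Values are means of two experiments in triplicate.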

[5] = molecular target: Human immunodeficiency virus type 1 reverse transcriptase (Human immunodeficiency virus 1, UniProt Q72547, Y181I); test: Inhibition of HIV1 reverse transcriptase Y181I mutant expressed in Escherichia coli assessed as incorporation of [3H]dTTP into poly(rA)/oligo(dT) by scintillation counting
Outline: (§2)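 The RT was recombinant p66(His)/p51 heterodimer, mutant form, expressed in E. coli. TCA-precipitable radioactivity on GF/C filters was read by scintillation. IC50 is the concentration giving 50% inhibition.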

[6] = molecular target: Human immunodeficiency virus type 1 reverse transcriptase (Human immunodeficiency virus 1, UniProt Q72547, K103N); test: Inhibition of HIV1 reverse transcriptase K103N mutant expressed in Escherichia coli assessed as incorporation of [3H]dTTP into poly(rA)/oligo(dT) by scintillation counting; outline: as §2
[7] = molecular target: Human immunodeficiency virus type 1 reverse transcriptase (Human immunodeficiency virus 1, UniProt Q72547, L100I); test: Inhibition of HIV1 reverse transcriptase L100I mutant expressed in Escherichia coli assessed as incorporation of [3H]dTTP into poly(rA)/oligo(dT) by scintillation counting; outline: as §2
[8] = molecular target: Human immunodeficiency virus type 1 reverse transcriptase (Human immunodeficiency virus 1, UniProt Q72547); test: Inhibition of HIV1 wild type reverse transcriptase expressed in Escherichia coli assessed as incorporation of [3H]dTTP into poly(rA)/oligo(dT) by scintillation counting
Outline: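 Template was poly(rA)/oligo(dT) 10:1 (0.3 μM 3′-OH ends) with 10 μM [³H]dTTP, at 37 °C. TCA-precipitable counts were taken on GF/C filters. IC₅₀ is 50% inhibition of RT activity.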

SMILES	EC50 [1] [µM]	EC50 [2] [µM]	Selectivity Index [3]	CC50 [4] [µM]	IC50 [5] [µM]	IC50 [6] [µM]	IC50 [7] [µM]	IC50 [8] [µM]
Cc1cc(C)cc(S(=O)(=O)c2c(C(=O)NCN3CCCCC3)[nH]c3ccc(Cl)c(F)c23)c1	> 10	0.0039	8205	32	–	–	–	–
Cc1cc(C)cc(S(=O)(=O)c2c(C(=O)NCN3CCOCC3)[nH]c3ccc([N+](=O)[O-])cc23)c1	≥ 10	0.0058	7931	46	1.6	0.864	0.099	0.15
Cc1cc(C)cc(S(=O)(=O)c2c(C(=O)NCCn3cccc3)[nH]c3ccc(Cl)c(F)c23)c1	> 10	0.0055	1782	9.8	3.7	0.17	0.03	0.018
O=C1Nc2ccc(Cl)cc2[C@@](C#CC2CC2)(C(F)(F)F)O1 [EFAVIRENZ]	> 10	0.0015	>6667	> 10000	–	–	–	–
Cc1cc(C)cc(S(=O)(=O)c2c(C(=O)NCCN3CCCC3)[nH]c3ccc([N+](=O)[O-])cc23)c1	> 10	0.016	1313	21	> 40	1.35	0.594	0.28
Cc1cc(C)cc(S(=O)(=O)c2c(C(=O)NCN3CCCCC3)[nH]c3ccc([N+](=O)[O-])cc23)c1	7.5	0.0031	3871	12	0.999	0.307	0.01	0.013
Cc1cc(C)cc(S(=O)(=O)c2c(C(=O)NCCN3CCCC3)[nH]c3ccc(Cl)c(F)c23)c1	> 2	0.028	229	6.4	> 40	2.41	1.55	0.158
Cc1cc(C)cc(S(=O)(=O)c2c(C(=O)NCCN3CCOCC3)[nH]c3ccc(Cl)cc23)c1	> 2	0.0088	5682	50	> 40	6.68	0.225	0.099
Cc1cc(C)cc(S(=O)(=O)c2c(C(=O)NCCN3CCOCC3)[nH]c3ccc([N+](=O)[O-])cc23)c1	4.9	0.008	5250	42	> 40	> 40	0.421	0.055
Cc1cc(C)cc(S(=O)(=O)c2c(C(=O)NCCc3ccccc3)[nH]c3ccc(Cl)c(F)c23)c1	> 10	0.014	1214	17	–	–	–	–
Cc1cc(C)cc(S(=O)(=O)c2c(C(=O)NCCc3ccccc3)[nH]c3ccc([N+](=O)[O-])cc23)c1	> 50	0.0068	>72529	> 500	> 40	> 40	0.04	0.06
Cc1cc(C)cc(S(=O)(=O)c2c(C(=O)NCCN3CCCC3)[nH]c3ccc(Br)cc23)c1	> 2	0.016	351	5.6	> 40	0.697	0.315	0.065
Cc1cc(C)cc(S(=O)(=O)c2c(C(=O)NCN3CCOCC3)[nH]c3ccc(Br)cc23)c1	> 10	0.0034	10294	35	4.3	0.863	0.1	0.168
Cc1cc(C)cc(S(=O)(=O)c2c(C(=O)NCc3ccccc3)[nH]c3ccc(Cl)c(F)c23)c1	> 2	0.0058	2586	15	> 40	0.144	0.04	0.04
Cc1ccnc2c1NC(=O)c1cccnc1N2C1CC1 [NEVIRAPINE]	> 10	0.0192	>520	> 10000	–	–	–	–
Cc1cc(C)cc(S(=O)(=O)c2c(C(=O)NCCOc3ccccc3)[nH]c3ccc([N+](=O)[O-])cc23)c1	> 2	0.029	>17241	> 500	> 40	> 40	> 40	0.95
Cc1cc(C)cc(S(=O)(=O)c2c(C(=O)NCCOc3ccccc3)[nH]c3ccc(Br)cc23)c1	> 25	0.029	>17241	> 500	> 40	> 40	> 40	4.72
Cc1cc(C)cc(S(=O)(=O)c2c(C(=O)NCN3CCCC3)[nH]c3ccc([N+](=O)[O-])cc23)c1	7.8	0.0025	4800	12	1.02	0.287	0.054	0.034
Cc1cc(C)cc(S(=O)(=O)c2c(C(=O)NCCN3CCOCC3)[nH]c3ccc(Cl)c(F)c23)c1	> 10	0.013	846	11	> 40	6.37	0.747	0.711
Cc1cc(C)cc(S(=O)(=O)c2c(C(=O)NCCN3CCOCC3)[nH]c3ccc(Br)cc23)c1	> 50	0.17	2406	409	> 40	1.36	0.108	0.063
Cc1cc(C)cc(S(=O)(=O)c2c(C(=O)NCCc3ccccc3)[nH]c3ccc(Br)cc23)c1	> 2	0.014	29214	409	> 40	1.68	0.023	0.128
Cc1cc(C)cc(S(=O)(=O)c2c(C(=O)NCCOc3ccccc3)[nH]c3ccc(Cl)c(F)c23)c1	> 2	0.019	549	11	> 40	18.5	0.068	0.066
Cc1cc(C)cc(S(=O)(=O)c2c(C(=O)NCN3CCCCC3)[nH]c3ccc(Br)cc23)c1	> 2	0.0037	2703	10	0.497	0.125	0.019	0.03
Cc1cc(C)cc(S(=O)(=O)c2c(C(=O)NCN3CCCC3)[nH]c3ccc(Br)cc23)c1	> 2	0.0013	7385	9.6	0.418	0.067	0.014	0.008
Cc1cc(C)cc(S(=O)(=O)c2c(C(=O)NCCn3cccc3)[nH]c3ccc([N+](=O)[O-])cc23)c1	> 50	0.0069	32754	226	> 40	0.272	0.023	0.034
Cc1cc(C)cc(S(=O)(=O)c2c(C(=O)NCCn3cccc3)[nH]c3ccc(Br)cc23)c1	> 10	0.0064	22813	146	–	–	–	–
Cc1cc(C)cc(S(=O)(=O)c2c(C(=O)NCN3CCCC3)[nH]c3ccc(Cl)c(F)c23)c1	> 2	0.0039	2385	9.3	–	–	–	–
Cc1cc(C)cc(S(=O)(=O)c2c(C(=O)NCN3CCOCC3)[nH]c3ccc(Cl)c(F)c23)c1	> 10	0.0025	15200	38	10.2	1.17	0.241	0.08
